# Calls of active or inactive are those of the source.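 Rule for the calls, unless noted: active = visually confirmed hit in the image check and inhibition above 20%; inconclusive = visually confirmed hit but inhibition not above 20%; inactive = no visual hit in the image check.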
# What was measured:
# [1] = inhibitors of TNFa-induced NFkB p65 translocation, primary screen, imaging, HUVEC, MLSMR starter and 10KST1 sets (AID 438;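 active = inhibition above 20% together with a positive visual image hit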;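 note: compound added about 3h40 before a 20 min TNFalpha stimulation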;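 for inhibition: signal is the nuclear over cytoplasmic p65 intensity ratio per well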); conditions: HUVEC TNFa-induced p65 nuclear translocation; cell count: measured here: nuclei count (cytotoxicity indicator), at 2.08 µM; inhibition: at 2 µM, stronger effect = higher value, 0% TNFa-plus-vehicle, 100% no-TNFa wells
# [2] = endothelial E-selectin expression blockers – imaging, HUVEC, immunofluorescence, MLSMR starter and 10KST1 sets, primary screen (AID 487); conditions: HUVEC TNFalpha-induced E-selectin immunofluorescence imaging, at 2 µM; inhibition: stronger effect = higher value; nuclei count: measured here: cell number, toxicity;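 for inhibition: signal is fraction of cell area covered by stained E-selectin grains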;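 for nuclei count: 100% = median nuclei count of all wells on the same plate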
# [3] = Primary imaging screen for DUSP6 inhibitors that restore phospho-Erk in transfected HeLa cells, chemical complementation (AID 609;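 active = compounds giving at least 50% inhibition in the cell-based MKP-3 phosphatase rescue imaging test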;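 for inhibition: phospho-Erk level distribution per well compared with pooled transfected vehicle control wells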); conditions: HeLa MKP-3 transfected, phospho-Erk imaging KS statistic, at 10 µM, cells stimulated with TPA for 15 min
# [4] = molecular target: Dual specificity protein phosphatase 6 (Homo sapiens) (UniProt Q16828); experiment: as above; conditions: HeLa MKP-3 transfected, phospho-Erk imaging KS statistic; at 10 µM; stronger effect = higher value; cells stimulated with TPA for 15 min
# [5] = molecular target: Voltage-gated potassium channel subunit beta-2 (Rattus norvegicus) (UniProt P62483); experiment: inhibitors of rat Kvbeta2 reductase activity – biochemical, NADPH fluorescence, primary screen (AID 622;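 active = fluorescence slope higher than the sample average by over 3 SD, cut at about -0.22 in these data, passing the limit was not always enough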;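 note: slope of raw intensity against log time taken from 70 to 1610 s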); conditions: recombinant KvBeta, 4-cyanobenzaldehyde reduction, at 10 µM, stronger effect = higher value
# [6] = molecular target: Voltage-gated potassium channel subunit beta-2 (Rattus norvegicus) (UniProt P62483); experiment: enhancers of rat Kvbeta2 NADPH turnover – biochemical, NADPH fluorescence, primary screen (AID 623;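 active = NADPH fluorescence slope more negative than the mean of all samples by about 3 SD, 99.7% confidence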;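 note: fluorescence intensity change per second fitted from 20 to 320 s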); conditions: Recombinant KvBeta, NADPH fluorescence decrease slope, 10 min; at 10 µM; stronger effect = lower value
# [7] = molecular target: Alpha-2C adrenergic receptor (Homo sapiens) (UniProt P18825); experiment: compounds altering alpha2C-coupled GIRK flux – cell-based, HEK293 alpha2C/GIRK1/2, thallium flux, primary screen (AID 624;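 active = fluorescence slope after compound addition differing from the mean of all screened samples at 99.7% confidence, in either direction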;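 note: slope of fluorescence ratio to pre-addition baseline per second over 15 to 24 s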); conditions: thallium flux BTC fluorescence, at 10 µM, actives lie on both sides
# [8] = inhibitors of larval lipid processing in zebrafish, primary screen, whole organism, PED6 fluorescence, gall bladder and intestine (AID 686;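 active = a full or partial loss of lipid-probe fluorescence in the fish gall bladder, intestine or both, judged by eye; inactive = no fluorescence loss, or compound toxic to the fish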;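 note: larvae 5 to 7 days old with five fish per well; signal comes from phospholipase A2 cleavage of quenched PED6 carried via bile; overnight exposure to compound and PED6 before scoring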); conditions: Zebrafish larvae PED6 lipid processing, fluorescence scoring; screened at 20 µM (by protocol)
# In short: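 Also added: quenched phospholipase substrate PED6, 100 nM final, ingested by larvae; System: zebrafish larvae, 5-7 d; Quantity: 5 larvae per well; Compound: 20 µM single dose; Schedule: overnight compound and PED6 incubation; Read-out: visual per-well fluorescence inhibition score; Measured by: By-eye fluorescence microscopy; Medium: E3.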
# [9] = loss of swimming-algae plug formation – whole organism, Chlamydomonas reinhardtii, WT vs cilia-less mutant, absorbance, 96-well, primary screen (AID 463189;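 active = inhibition at or above 50% relative to wild type and mutant plate controls; inactive = inhibition below 50%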;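 note: 0% = wild type cc124 cells in DMSO and 100% = ciliumless bld1 mutant cells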); conditions: Chlamydomonas reinhardtii gravitaxis, OD600 absorbance, 2 days; at 10 µM; stronger effect = higher value
# [10] = measured here: cell density z-score
# [11] = measured here: nuclear c-Myc green intensity z-score
# [12] = measured here: nuclear pErk red intensity z-score, stronger effect = higher value
# Sequence of Voltage-gated potassium channel subunit beta-2 (Rattus norvegicus) (P62483 whole entry, looked up): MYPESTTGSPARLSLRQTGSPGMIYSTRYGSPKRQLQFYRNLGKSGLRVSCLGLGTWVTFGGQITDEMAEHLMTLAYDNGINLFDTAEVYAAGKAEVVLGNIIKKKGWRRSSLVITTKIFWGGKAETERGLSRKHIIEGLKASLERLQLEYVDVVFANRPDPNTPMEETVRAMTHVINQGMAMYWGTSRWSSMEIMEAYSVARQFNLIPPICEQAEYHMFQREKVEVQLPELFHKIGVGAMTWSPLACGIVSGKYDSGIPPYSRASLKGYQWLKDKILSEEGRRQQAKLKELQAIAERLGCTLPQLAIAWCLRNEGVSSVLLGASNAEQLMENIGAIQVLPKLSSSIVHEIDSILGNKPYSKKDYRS
# Sequence of Alpha-2C adrenergic receptor (Homo sapiens) (P18825 whole entry, looked up): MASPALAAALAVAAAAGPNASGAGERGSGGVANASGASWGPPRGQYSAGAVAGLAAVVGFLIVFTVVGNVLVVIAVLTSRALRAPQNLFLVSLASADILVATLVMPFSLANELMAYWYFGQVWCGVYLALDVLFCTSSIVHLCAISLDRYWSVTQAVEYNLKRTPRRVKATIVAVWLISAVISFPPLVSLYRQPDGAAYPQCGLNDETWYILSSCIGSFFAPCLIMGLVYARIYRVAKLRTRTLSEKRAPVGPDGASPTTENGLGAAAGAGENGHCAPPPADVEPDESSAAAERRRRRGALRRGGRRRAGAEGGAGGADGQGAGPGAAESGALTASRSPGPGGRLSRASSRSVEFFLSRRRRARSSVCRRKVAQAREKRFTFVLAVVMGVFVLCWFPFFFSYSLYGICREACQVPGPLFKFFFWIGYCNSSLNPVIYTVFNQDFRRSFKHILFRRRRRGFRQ
# Sequence of Dual specificity protein phosphatase 6 (Homo sapiens) (Q16828 whole entry, looked up): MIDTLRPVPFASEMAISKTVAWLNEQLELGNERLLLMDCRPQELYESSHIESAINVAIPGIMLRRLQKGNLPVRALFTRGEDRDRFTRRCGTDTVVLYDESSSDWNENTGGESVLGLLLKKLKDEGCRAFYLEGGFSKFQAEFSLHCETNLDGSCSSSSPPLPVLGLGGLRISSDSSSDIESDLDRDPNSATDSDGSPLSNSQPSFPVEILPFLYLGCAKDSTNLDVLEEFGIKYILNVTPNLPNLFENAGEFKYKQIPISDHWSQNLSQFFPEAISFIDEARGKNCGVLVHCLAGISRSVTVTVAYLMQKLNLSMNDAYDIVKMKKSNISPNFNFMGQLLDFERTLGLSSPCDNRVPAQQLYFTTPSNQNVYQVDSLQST
Compound,cell count [1],inhibition [1],inhibition [2],nuclei count [2] [%],"z-score [3, 10]","z-score [3, 11]","z-score [3, 12]",inhibition [4],fluorescence slope [5],NADPH fluorescence slope [6],slope [7],outcome [8],inhibition [9]
Cc1cc(C)nc(NC2=NCC(=O)N2c2cccc(Cl)c2)n1,581,-4.9% (inactive),-200% (inactive),141,1.05,1.03,-2.43,15.9% (inactive),-0.517 (inactive),-4.2e-05 (inactive),0.00561 (inactive),inactive,-3.6% (inactive)
CSc1nc(N)nc(SCC(=O)OC(C)C)c1C#N,394,-11.8% (inactive),-26.4% (inactive),76.9,-1.22,-0.698,-1.26,0.671% (inactive),-0.371 (inactive),5e-05 (inactive),0.00629 (inactive),inactive,72.2% (active)
N#CC1=C(SCC(=O)c2ccccc2)NC2=C(C(=O)CCC2)C1c1ccco1 (centres undefined),310,-8% (inactive),-43.4% (inactive),91.7,-2.24,2.65,-0.86,1.42% (inactive),-0.435 (inactive),-3.2e-05 (inactive),0.00719 (inactive),inactive,-15.7% (inactive)
Cc1ccc(-c2nn3c(-c4cccc(Cl)c4)nnc3s2)cc1,482,-6.6% (inactive),-115% (inactive),128,-1.6,-0.179,1.45,-7.86% (inactive),-0.434 (inactive),7.3e-06 (inactive),0.00635 (inactive),inactive,26.8% (inactive)
CCC(C)Nc1nc(-c2cccc(OC)c2O)nc2ccccc12 (centres undefined),570,3.5% (inactive),-68.3% (inactive),152,-0.862,-0.242,1.22,1.6e-07% (inactive),-0.394 (inactive),-5e-05 (inactive),0.00426 (inactive),inactive,65.6% (active)
CCSc1nnc(N(CCC#N)CCC#N)s1,364,-4.7% (inactive),-60.2% (inactive),114,-0.814,0.606,-1.64,5.57% (inactive),-0.474 (inactive),-5.4e-06 (inactive),0.00528 (inactive),inactive,-11.4% (inactive)
COc1cc(-c2cc(C(F)(F)F)n3ncc(C(=O)O)c3n2)cc(OC)c1OC,479,-8.4% (inactive),-63% (inactive),123,0.0221,-0.381,0.038,11.3% (inactive),-0.439 (inactive),-0.000193 (inactive),0.00431 (inactive),inactive,-8.65% (inactive)
COC(=O)c1ccc(Nc2cc(C)nc(-c3ccccc3O)n2)cc1,598,-2.7% (inactive),-66.3% (inactive),140,0.899,0.0889,-0.242,1.9e-07% (inactive),-0.106 (inactive),2.6e-07 (inactive),0.00449 (inactive),inactive,17.7% (inactive)
COc1cccc(C2/C(=C(/O)c3cnn(-c4ccccc4)c3C)C(=O)C(=O)N2CCN(C)C)c1OC (centres undefined),502,6.3% (inactive),-119% (inactive),152,-0.295,0.206,-1.1,-7.01% (inactive),-0.506 (inactive),-2.1e-05 (inactive),0.00541 (inactive),inactive,8.54% (inactive)
CCN(CC)CCCN1C(=O)C(O)=C(C(=O)c2ccc(C)o2)C1c1ccc(C)o1 (centres undefined),581,-17.5% (inactive),-104% (inactive),153,0.106,0.341,0.337,-2.47% (inactive),-0.485 (inactive),-5.2e-05 (inactive),0.00555 (inactive),inactive,4.2% (inactive)
N#CC1=C(SCc2ccccc2)NC2=C(C(=O)CCC2)C1c1ccc2c(c1)OCO2 (centres undefined),490,-28.9% (inactive),-54.8% (inactive),138,0.352,-1.14,-1.35,-4.27% (inactive),-0.525 (inactive),-5.3e-05 (inactive),0.0074 (inactive),inactive,-2.38% (inactive)
CCOc1ccccc1N1CCN(c2nc3ccccc3nc2C(C#N)C(=O)OC(C)C)CC1 (centres undefined),451,-7.4% (inactive),-161% (inactive),148,-1.19,-0.0935,0.236,-10.1% (inactive),-0.399 (inactive),-2.9e-05 (inactive),0.00483 (inactive),inactive,10.3% (inactive)
C=CCOC(=O)C(C#N)c1nc2ccccc2nc1N1CCC(C(=O)OCC)CC1 (centres undefined),486,-17.7% (inactive),-58.1% (inactive),138,0.17,0.218,-0.151,-6.06% (inactive),-0.471 (inactive),-6.3e-05 (inactive),0.00188 (inactive),inactive,13.6% (inactive)
